Test system: Mycobacterium tuberculosis
Test: Antimicrobial activity against recombinant Mycobacterium bovis BCG expressing pMV361 lux after 5 days by luciferase assay
Assay type: functional
Conditions: variant bovis BCG, 120 h
In short: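 rBCG (pMV361 lux) in Middlebrook 7H9 broth at about 5e5 cfu/mL final inoculum. Compounds were tested at 0.1–50 µg/mL and at higher levels, with no-drug 1% DMSO growth controls. Tubes were incubated at 36 °C in ambient air. A 100 µL aliquot received 100 µL of 1 mM luciferin, and RLU were read at day 0 (within 30 min) and day 5. Inhibition was scored as a drop in luminescence.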

Row | SMILES | MIC
1 | COc1c(O)ccc2c1C(=O)N1CCc3cc4c(cc3C1C2)OCO4 (stereo not given) | > 50 µg/mL
2 | COc1c(OC(C)=O)ccc2c1C(=O)N1CCc3cc4c(cc3C1C2)OCO4 (stereo not given) | > 50 µg/mL
3 | COc1ccc2c(c1OC)C(=O)N1CCc3cc4c(cc3C1C2)OCO4 (stereo not given) | > 50 µg/mL
4 | COc1ccc2cc3[n+](cc2c1OC)CCc1cc2c(cc1-3)OCO2.[Cl-] [BERBERINE CHLORIDE] | 200 µg/mL
5 | COc1ccc2c(c1OC)CN1CCc3cc4c(cc3[C@@H]1C2)OCO4 [CANADINE] | > 50 µg/mL
